{
  "source": "BindingDB's records for doi:10.1021/jm00089a014",
  "about": "(Genentech, 1992)",
  "note": "*1 amine or outer side, *2 acyl side, *3 side chain or, on linkers, in order; H or OH if unused. Where a SMILES comes first, the peptide text is derived from it. Bridges are numbered along the chain shown (N, C = ends). [ ]: non-standard residue; d: D form. Cys(O)(CH2CO) = O=C([C@H](C[S+]([O-])CC(=O)[*:3])N[*:1])[*:2]",
  "data": [
    {"biological_target": "Integrin alpha-IIb/beta-3 (Homo sapiens, UniProt P08514+P05106)", "sequence (P05106 27-788 limits assumed)": "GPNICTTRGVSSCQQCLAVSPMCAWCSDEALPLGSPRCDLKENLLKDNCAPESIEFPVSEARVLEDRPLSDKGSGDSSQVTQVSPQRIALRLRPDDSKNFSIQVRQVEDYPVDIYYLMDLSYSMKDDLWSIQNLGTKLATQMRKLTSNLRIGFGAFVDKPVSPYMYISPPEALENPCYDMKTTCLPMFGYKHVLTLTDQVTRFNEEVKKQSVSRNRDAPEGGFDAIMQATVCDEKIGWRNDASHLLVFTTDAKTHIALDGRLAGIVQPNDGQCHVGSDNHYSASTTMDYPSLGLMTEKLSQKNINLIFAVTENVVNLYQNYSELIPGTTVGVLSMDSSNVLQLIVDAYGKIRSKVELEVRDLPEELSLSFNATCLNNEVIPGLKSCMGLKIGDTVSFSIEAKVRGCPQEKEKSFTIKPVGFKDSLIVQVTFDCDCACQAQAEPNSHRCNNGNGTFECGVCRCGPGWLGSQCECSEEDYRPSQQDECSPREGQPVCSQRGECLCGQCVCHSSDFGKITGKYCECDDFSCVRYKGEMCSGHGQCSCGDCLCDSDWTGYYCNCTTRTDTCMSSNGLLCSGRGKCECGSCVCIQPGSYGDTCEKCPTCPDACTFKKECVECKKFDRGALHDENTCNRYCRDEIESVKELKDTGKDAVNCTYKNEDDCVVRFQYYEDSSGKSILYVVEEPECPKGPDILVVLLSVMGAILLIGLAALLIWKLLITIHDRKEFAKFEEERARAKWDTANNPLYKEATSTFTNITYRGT", "sequence (P08514 32-887 limits assumed)": "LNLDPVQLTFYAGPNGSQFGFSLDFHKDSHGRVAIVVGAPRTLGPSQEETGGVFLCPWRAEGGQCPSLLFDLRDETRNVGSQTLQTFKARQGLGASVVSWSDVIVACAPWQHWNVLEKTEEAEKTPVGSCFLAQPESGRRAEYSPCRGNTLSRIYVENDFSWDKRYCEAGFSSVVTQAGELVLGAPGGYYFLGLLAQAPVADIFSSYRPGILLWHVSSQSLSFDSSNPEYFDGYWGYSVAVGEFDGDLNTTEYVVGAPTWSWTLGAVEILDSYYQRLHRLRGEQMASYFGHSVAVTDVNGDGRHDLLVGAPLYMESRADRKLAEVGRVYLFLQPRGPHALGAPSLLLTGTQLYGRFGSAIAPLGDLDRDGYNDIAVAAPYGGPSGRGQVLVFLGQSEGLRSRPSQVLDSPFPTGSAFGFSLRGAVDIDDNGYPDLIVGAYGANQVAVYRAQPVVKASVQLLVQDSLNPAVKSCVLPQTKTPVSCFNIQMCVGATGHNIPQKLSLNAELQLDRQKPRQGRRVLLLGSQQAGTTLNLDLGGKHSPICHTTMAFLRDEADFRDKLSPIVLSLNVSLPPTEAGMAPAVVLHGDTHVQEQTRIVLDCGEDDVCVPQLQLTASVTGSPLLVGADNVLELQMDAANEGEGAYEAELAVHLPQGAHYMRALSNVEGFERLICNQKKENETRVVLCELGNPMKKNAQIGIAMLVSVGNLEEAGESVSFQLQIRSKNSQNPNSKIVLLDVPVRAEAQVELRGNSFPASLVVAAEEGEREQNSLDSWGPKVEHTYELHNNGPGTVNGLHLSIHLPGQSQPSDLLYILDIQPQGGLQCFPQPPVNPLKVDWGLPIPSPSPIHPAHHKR", "sequence (P08514 891-1039 limits assumed)": "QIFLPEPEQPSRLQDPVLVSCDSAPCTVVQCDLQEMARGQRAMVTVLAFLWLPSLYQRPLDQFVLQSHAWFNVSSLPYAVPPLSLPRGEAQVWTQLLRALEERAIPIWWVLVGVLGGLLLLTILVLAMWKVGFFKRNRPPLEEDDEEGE", "assay": "Inhibition of ADP-induced platelet aggregation in human platelet-rich plasma", "procedure,_shortened": "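Human blood drawn into 3.8% sodium citrate (9:1); PRP from 180g spin, 12 min, 22 °C; count adjusted to 3 × 10^8/mL with PPP. PRP preincubated with test sample 5 min at 37 °C in aggregometer, then ADP 17.2 µM final. Inhibition from transmittance change at 5 min versus no-sample maximum; 12-14 concentrations over ~200-fold range; IC50 by four-parameter fit; n ≥ 3.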", "units": {"IC50": "nM"}, "values": [
      {"molecule": "CC(C)[C@@H]1NC(=O)C[S+]([O-])C[C@@H](C(=O)O)NC(=O)[C@H](CC(=O)O)NC(=O)CNC(=O)[C@H](CCCNC(=N)N)NC1=O", "note": "(stereo not given in full) (VRGD[Cys(O)(CH2CO)]-OH; lactam N-5)", "IC50": 210},
      {"molecule": "N=C(N)NCCC[C@@H]1NC(=O)[C@@H](Cc2ccccc2)NC(=O)CSC[C@@H](C(=O)O)NC(=O)[C@H](CC(=O)O)NC(=O)CNC1=O", "IC50": 18500},
      {"molecule": "N=C(N)NCCC[C@@H]1NC(=O)[C@@H](Cc2cnc[nH]2)NC(=O)CSC[C@@H](C(=O)O)NC(=O)[C@H](CC(=O)O)NC(=O)CNC1=O", "IC50": 1080},
      {"molecule": "N=C(N)NCCC[C@@H]1NC(=O)[C@H]2CCCN2C(=O)CSC[C@@H](C(=O)O)NC(=O)[C@H](CC(=O)O)NC(=O)CNC1=O", "note": "({CH2CO}-[dP]RGDC-OH; thioether N-5)", "IC50": 1960},
      {"molecule": "N=C(N)NCCC[C@@H]1NC(=O)[C@H](Cc2ccc(O)cc2)NC(=O)C[S+]([O-])C[C@@H](C(=O)O)NC(=O)[C@H](CC(=O)O)NC(=O)CNC1=O", "note": "(stereo not given in full)", "IC50": 450},
      {"molecule": "C[C@@H](O)[C@@H]1NC(=O)C[S+]([O-])C[C@@H](C(=O)O)NC(=O)[C@H](CC(=O)O)NC(=O)CNC(=O)[C@H](CCCN=C(N)N)NC1=O", "note": "(stereo not given in full)", "IC50": 100},
      {"molecule": "N=C(N)NCCC[C@@H]1NC(=O)[C@H](Cc2c[nH]c3ccccc23)NC(=O)CSC[C@@H](C(=O)O)NC(=O)[C@H](CC(=O)O)NC(=O)CNC1=O", "IC50": 460},
      {"molecule": "N=C(N)NCCC[C@@H]1NC(=O)[C@H](CC(N)=O)NC(=O)CSC[C@@H](C(=O)O)NC(=O)[C@H](CC(=O)O)NC(=O)CNC1=O", "note": "({CH2CO}-NRGDC-OH; thioether N-5)", "IC50": 310},
      {"molecule": "N=C(N)NCCC[C@@H]1NC(=O)[C@H](CC(=O)O)NC(=O)C[S+]([O-])C[C@@H](C(=O)O)NC(=O)[C@H](CC(=O)O)NC(=O)CNC1=O", "note": "(stereo not given in full) (DRGD[Cys(O)(CH2CO)]-OH; lactam N-5)", "IC50": 2140},
      {"molecule": "CC(C)C[C@H](NC(=O)[C@H](CC(=O)O)NC(=O)CNC(=O)[C@@H](N)CCCNC(=N)N)C(=O)O", "note": "(H-RGDL-OH)", "IC50": "> 2000"},
      {"molecule": "CC(C)[C@H](NC(=O)[C@H](CC(=O)O)NC(=O)CNC(=O)[C@H](CCCNC(=N)N)NC(=O)CN)C(=O)O", "note": "(H-GRGDV-OH)", "IC50": 75000},
      {"molecule": "C[C@H]1NC(=O)CSC[C@@H](C(=O)O)NC(=O)[C@H](CC(=O)O)NC(=O)CNC(=O)[C@H](CCCNC(=N)N)NC1=O", "note": "({CH2CO}-[dA]RGDC-OH; thioether N-5)", "IC50": 4000},
      {"molecule": "CSCC[C@@H]1NC(=O)CSC[C@@H](C(=O)O)NC(=O)[C@H](CC(=O)O)NC(=O)CNC(=O)[C@H](CCCNC(=N)N)NC1=O", "IC50": 1060},
      {"molecule": "N=C(N)NCCC[C@@H]1NC(=O)CNC(=O)CS(=O)(=O)C[C@@H](C(=O)O)NC(=O)[C@H](CC(=O)O)NC(=O)CNC1=O", "IC50": 7700},
      {"molecule": "C[C@@H]1NC(=O)CSC[C@@H](C(=O)O)NC(=O)[C@H](CC(=O)O)NC(=O)CNC(=O)[C@H](CCCNC(=N)N)NC1=O", "note": "({CH2CO}-ARGDC-OH; thioether N-5)", "IC50": 590},
      {"molecule": "CC(=O)NCC(=O)N[C@@H](CCCNC(=N)N)C(=O)NCC(=O)N[C@@H](CC(=O)O)C(=O)N[C@H](C(=O)O)C(C)C", "note": "(Ac-GRGDV-OH)", "IC50": 77000},
      {"molecule": "CC(C)C[C@@H]1NC(=O)CSC[C@@H](C(=O)O)NC(=O)[C@H](CC(=O)O)NC(=O)CNC(=O)[C@H](CCCNC(=N)N)NC1=O", "IC50": 200},
      {"molecule": "CC[C@@H](C)[C@H]1NC(=O)CSC[C@@H](C(=O)O)NC(=O)[C@H](CC(=O)O)NC(=O)CNC(=O)[C@H](CCCN=C(N)N)NC1=O", "IC50": 6080},
      {"molecule": "CC[C@H](C)[C@@H]1NC(=O)CSC[C@@H](C(=O)O)NC(=O)[C@H](CC(=O)O)NC(=O)CNC(=O)[C@H](CCCN=C(N)N)NC1=O", "IC50": 270},
      {"molecule": "N=C(N)NCCC[C@@H]1NC(=O)[C@H](CCCCN)NC(=O)CSC[C@@H](C(=O)O)NC(=O)[C@H](CC(=O)O)NC(=O)CNC1=O", "IC50": 600},
      {"molecule": "C[C@H](O)[C@H]1NC(=O)CSC[C@@H](C(=O)O)NC(=O)[C@H](CC(=O)O)NC(=O)CNC(=O)[C@H](CCCN=C(N)N)NC1=O", "IC50": 2920},
      {"molecule": "N=C(N)NCCC[C@@H]1NC(=O)CNC(=O)CSC[C@@H](C(=O)O)NC(=O)[C@H](CC(=O)O)NC(=O)CNC1=O", "note": "({CH2CO}-GRGDC-OH; thioether N-5)", "IC50": 5000},
      {"molecule": "N=C(N)NCCC[C@@H]1NC(=O)[C@H](Cc2ccccc2)NC(=O)C[S+]([O-])C[C@@H](C(=O)O)NC(=O)[C@H](CC(=O)O)NC(=O)CNC1=O", "note": "(stereo not given in full)", "IC50": 2230},
      {"molecule": "N=C(N)NCCC[C@H](NC(=O)CN)C(=O)NCC(=O)N[C@@H](CC(=O)O)C(=O)N[C@@H](CC(=O)O)C(=O)O", "note": "(H-GRGDD-OH)", "IC50": "> 500000"},
      {"molecule": "N=C(N)NCCC[C@@H]1NC(=O)[C@H](CO)NC(=O)C[S+]([O-])C[C@@H](C(=O)O)NC(=O)[C@H](CC(=O)O)NC(=O)CNC1=O", "note": "(stereo not given in full) (SRGD[Cys(O)(CH2CO)]-OH; lactam N-5)", "IC50": 490},
      {"molecule": "N=C(N)NCCC[C@@H]1NC(=O)CNC(=O)C(c2ccc(-c3ccccc3)cc2)SC[C@@H](C(=O)O)NC(=O)[C@H](CC(=O)O)NC(=O)CNC1=O", "note": "(stereo not given in full)", "IC50": 1480},
      {"molecule": "N=C(N)NCCC[C@@H]1NC(=O)[C@H](CCC(N)=O)NC(=O)CSC[C@@H](C(=O)O)NC(=O)[C@H](CC(=O)O)NC(=O)CNC1=O", "IC50": 680},
      {"molecule": "CCCC1SC[C@@H](C(=O)O)NC(=O)[C@H](CC(=O)O)NC(=O)CNC(=O)[C@H](CCCNC(=N)N)NC(=O)CNC1=O", "note": "(stereo not given in full)", "IC50": 1500},
      {"molecule": "N=C(N)NCCC[C@@H]1NC(=O)CNC(=O)C(c2ccc3ccccc3c2)SC[C@@H](C(=O)O)NC(=O)[C@H](CC(=O)O)NC(=O)CNC1=O", "note": "(stereo not given in full)", "IC50": 4000},
      {"molecule": "N=C(N)NCCC[C@@H]1NC(=O)CNC(=O)C(c2ccccc2C(F)(F)F)SC[C@@H](C(=O)O)NC(=O)[C@H](CC(=O)O)NC(=O)CNC1=O", "note": "(stereo not given in full)", "IC50": 150},
      {"molecule": "N=C(N)NCCC[C@@H]1NC(=O)[C@H](Cc2ccc(O)cc2)NC(=O)CSC[C@@H](C(=O)O)NC(=O)[C@H](CC(=O)O)NC(=O)CNC1=O", "note": "({CH2CO}-YRGDC-OH; thioether N-5)", "IC50": 150},
      {"molecule": "N=C(N)NCCC[C@@H]1NC(=O)[C@H](CCC(=O)O)NC(=O)C[S+]([O-])C[C@@H](C(=O)O)NC(=O)[C@H](CC(=O)O)NC(=O)CNC1=O", "note": "(stereo not given in full)", "IC50": 900},
      {"molecule": "N=C(N)NCCC[C@@H]1NC(=O)[C@H](Cc2ccc(O)cc2)NC(=O)CSC[C@@H](C(N)=O)NC(=O)[C@H](CC(=O)O)NC(=O)CNC1=O", "note": "({CH2CO}-YRGDC-NH2; thioether N-5)", "IC50": 700},
      {"molecule": "N=C(N)NCCC[C@@H]1NC(=O)c2cccc(c2)CSC[C@@H](C(=O)O)NC(=O)[C@H](CC(=O)O)NC(=O)CNC1=O", "IC50": 30800},
      {"molecule": "C[C@@H]1NC(=O)C[S+]([O-])C[C@@H](C(=O)O)NC(=O)[C@H](CC(=O)O)NC(=O)CNC(=O)[C@H](CCCNC(=N)N)NC1=O", "note": "(stereo not given in full)", "IC50": 610},
      {"molecule": "N=C(N)NCCC[C@@H]1NC(=O)CNC(=O)C(c2cccc3ccccc23)SC[C@@H](C(=O)O)NC(=O)[C@H](CC(=O)O)NC(=O)CNC1=O", "note": "(stereo not given in full)", "IC50": 780},
      {"molecule": "CC(C)C[C@H](NC(=O)[C@H](CC(=O)O)NC(=O)CNC(=O)[C@H](CCCNC(=N)N)NC(=O)CN)C(=O)O", "note": "(H-GRGDL-OH)", "IC50": 170000},
      {"molecule": "N=C(N)NCCC[C@@H]1NC(=O)[C@@H](Cc2ccc(O)cc2)NC(=O)CSC[C@@H](C(=O)O)NC(=O)[C@H](CC(=O)O)NC(=O)CNC1=O", "note": "({CH2CO}-[dY]RGDC-OH; thioether N-5)", "IC50": 3450},
      {"molecule": "N=C(N)NCCC[C@@H]1NC(=O)CNC(=O)CSC[C@@H](C(N)=O)NC(=O)[C@H](CC(=O)O)NC(=O)CNC1=O", "note": "({CH2CO}-GRGDC-NH2; thioether N-5)", "IC50": 150000},
      {"molecule": "N=C(N)NCCC[C@@H]1NC(=O)[C@@H]2CCCN2C(=O)CSC[C@@H](C(=O)O)NC(=O)[C@H](CC(=O)O)NC(=O)CNC1=O", "note": "({CH2CO}-PRGDC-OH; thioether N-5)", "IC50": 430}
    ]}
  ]
}
